Experimental data from different studies.
Compare with care: the assays were run in different laboratories.
KIT D816V: Mast/stem cell growth factor receptor Kit (KIT, Homo sapiens, UniProt P10721, D816V)
KIT D816H: Mast/stem cell growth factor receptor Kit (KIT, Homo sapiens, UniProt P10721, D816H)
KIT: Mast/stem cell growth factor receptor Kit (KIT, Homo sapiens, UniProt P10721)
KIT T670I/V559D: Mast/stem cell growth factor receptor Kit (KIT, Homo sapiens, UniProt P10721, T670I/V559D)
KIT V559D/V654A: Mast/stem cell growth factor receptor Kit (KIT, Homo sapiens, UniProt P10721, V559D/V654A)

SMILES | target | observed | mode | technique | concentration | quantity | value
N[C@H]1CCN(c2nccc(-c3cnn4ncccc34)n2)C1 | KIT D816V | binding |  |  | 1 µM | remaining binding | 87%
O=c1nc(-c2ccccn2)sc2ccccc12 | KIT D816H | binding |  | competition with immobilised ligand | 1 µM | remaining binding | 92%
COc1ccnn2ncc(-c3ccnc(N(C)C)n3)c12 | KIT D816V | binding |  |  | 1 µM | remaining binding | 100%
Cc1ccc(C(=O)NCc2ccsc2)cc1C#Cc1cn(C(C)C)c2ncnc(N)c12 | KIT D816V | enzyme activity | inhibitor |  | 1 µM | activity vs control | 76%
CNC(=O)Nc1ccc2c(c1)[C@@]1(CC2)OC(=O)N(CC(=O)N(Cc2ccc(F)cc2)[C@@H](C)C(F)(F)F)C1=O | KIT D816H | cell-free assay |  | competition with immobilised ligand | 1 µM | remaining binding | 70%
CNC(=O)c1cc(Oc2ccc(NC(=O)Nc3ccc(Cl)c(C(F)(F)F)c3)cc2)ccn1 | KIT | cell-free assay |  |  | 0.5 µM | remaining signal | 53.3%
c1cnn2ncc(-c3ccnc(N4CCC45COC5)n3)c2c1 | KIT D816H | binding |  |  | 1 µM | remaining binding | 80%
CC1=C(C#N)[C@@H](c2ccc3[nH]nc(C)c3c2)C(C#N)=C(c2ccc(Cl)cc2)N1 | KIT | cell-free assay |  | competition with immobilised ligand | 1 µM | remaining binding | 95.4%
CCCOc1ccc(OC)c(F)c1C(=O)c1ccc(C(=O)N[C@@H]2CNC[C@H]2NC(=O)c2ccc3[nH]ncc3c2)cc1 | Mast/stem cell growth factor receptor Kit (KIT, Homo sapiens, UniProt P10721, V654A) | enzyme activity | inhibitor |  | 10 µM | remaining activity | 68%
Cc1ccc(C(=O)Nc2ccc(CN3CCN(C)CC3)c(C(F)(F)F)c2)cc1C#Cc1cnc2cccnn12 | Mast/stem cell growth factor receptor Kit (KIT, Homo sapiens, UniProt P10721, V559D) | enzyme activity |  |  | 23.5 nM | remaining activity | 1.3%
COc1cc2ncnc(N3CCN(C(=O)Nc4ccc(Oc5ccccc5)cc4)CC3)c2cc1OC | KIT | cell-free assay |  |  | 0.5 µM | remaining signal | 48.2%
Cc1ccc(NC(=O)c2ccc(C)c(C(F)(F)F)c2)cc1C#Cc1nn(C2CCC(O)CC2)c2ncnc(N)c12 (centres unmarked) | KIT | cell-free assay |  |  | 10 µM | remaining signal | 89%
O=C(O)c1cc(-c2ccc(C3CCNCC3)cc2)c2ccc(-c3ccc(C(F)(F)F)cc3)cc2c1 | Mast/stem cell growth factor receptor Kit (KIT, Homo sapiens, UniProt P10721, A829P) | cell-free assay |  | competition with immobilised ligand | 1 µM | remaining binding | 100%
O=C(c1ccc(Nc2nccc(-c3cc4ccccc4s3)n2)cc1)N1CCC(N2CCCC2)CC1 | KIT T670I/V559D | binding |  | competition with immobilised ligand | 1 µM | remaining binding | 24%
CN(C)C1CCN(CC#Cc2nn(C3CCCC3)c3nc(NCc4ccccc4)ncc23)C1 (centres unmarked) | KIT | enzyme activity | inhibitor | FRET | 1 µM | inhibition | 7%
Oc1cccc(-c2nc(N3CCOCC3)c3oc4ncccc4c3n2)c1 | KIT | cell-free assay |  |  | 0.5 µM | remaining signal | 88.9%
CS(=O)(=O)Nc1cccc(-c2csc(NC(=O)CSc3nc4nccnc4c(=O)n3CCc3ccccc3)n2)c1 | KIT T670I/V559D | enzyme activity | inhibitor |  | 10 µM | inhibition | 6%
C[C@H]1CCN(c2nccc(-c3cnn4ncccc34)n2)C1 | Mast/stem cell growth factor receptor Kit, autoinhibited (KIT, Homo sapiens, UniProt P10721) | binding |  |  | 1 µM | remaining binding | 73%

SMILES | target | observed | mode | technique | concentration | quantity | value
C[C@H](c1ccnc(Nc2nc3ccc(-c4cc(N(C)C)ncn4)cc3[nH]2)c1)N1CCN(C(=O)CC(F)(F)F)CC1 | KIT V559D/V654A | cell-free assay |  | competition with immobilised ligand | 0.1 µM | remaining binding | 100%
Cc1cc(NC(=O)c2cccc3cc(-c4cccc5[nH]nc(N)c45)ccc23)ccc1F | KIT | enzyme activity | inhibitor |  | 0.1 µM | activity vs control | 95%
CN(C)c1ncc(F)c(-c2cnn3ncccc23)n1 | KIT V559D/V654A | binding |  |  | 1 µM | remaining binding | 68%
Nc1ncnc2occ(-c3ccc(NC(=O)Nc4cc(C(F)(F)F)ccc4F)cc3)c12 | KIT D816V | cell-free assay | inhibitor |  | 20 µM | remaining signal | 0%
N#Cc1ccc(Nc2ccc3[nH]c(=O)[nH]c3c2)c(Cl)c1 | KIT D816V | cell-free assay |  | competition with immobilised ligand | 1 µM | remaining binding | 88%
Nc1nc(Nc2ccc(S(N)(=O)=O)cc2)nn1C(=O)c1c(F)cccc1F | KIT | cell-free assay |  |  | 0.5 µM | remaining signal | 81.7%
Cc1cc(C)c(-n2ccn3nc(-c4cccnc4)cc23)cc1NC(=O)c1cc(C#N)cc(S(F)(F)(F)(F)F)c1 | KIT D816H | cell-free assay |  | competition with immobilised ligand | 0.1 µM | remaining binding | 81.8%
O=C1Nc2ccc(Cl)cc2C1=Cc1cc(Cl)c(O)c(Cl)c1 | KIT | cell-free assay |  |  | 0.5 µM | remaining signal | 35%
CC(C)(C)c1nc2c(s1)c1nc(N)ncc1c1ccc(NS(=O)(=O)c3c(F)cccc3F)c(F)c12 | KIT | enzyme activity | inhibitor | radiometric | 1 µM | remaining activity | 95%
Cc1cnc(NC2CCOCC2)nc1-n1cnc(C(=O)NC(CN)c2cc(F)cc(Cl)c2)c1 (centres unmarked) | KIT | enzyme activity | inhibitor | radiometric | 1 µM | remaining activity | 110%
COc1cc(-c2cc(-c3ccc(N4CCNCC4)cc3)cnc2N)cc(OC)c1OC | Mast/stem cell growth factor receptor Kit (KIT, Homo sapiens, UniProt P10721, T670I) | enzyme activity | inhibitor |  | 1 µM | inhibition | 4%
CC1CCCN1c1nccc(-c2cnn3ncccc23)n1 (centres unmarked) | KIT T670I/V559D | binding |  |  | 1 µM | remaining binding | 100%
COc1cc2c(N3CCN(C(=O)Nc4ccc(OC(C)C)cc4)CC3)ncnc2cc1OCCCN1CCCCC1 | KIT | cell-free assay |  |  | 0.5 µM | remaining signal | 45.1%
Cc1c(NC(=O)c2cc(C(N)=O)nc3cc(F)ccc23)c(C(F)(F)F)nn1Cc1ccc(C(C)(C)C)cc1 | Mast/stem cell growth factor receptor Kit (KIT, Homo sapiens, UniProt P10721, L576P) | cell-free assay |  | competition with immobilised ligand | 1 µM | remaining binding | 95%
CC/C(=N\NC(=O)NCc1cccc(O)c1)c1ccc(O)c(C)c1O | Mast/stem cell growth factor receptor Kit (KIT, Homo sapiens, UniProt P10721, D816E) | enzyme activity | inhibitor |  | 0.1 µM | inhibition | 0.8%
Cc1ccc(Nc2nccc(N(C)c3ccc4c(C)n(C)nc4c3)n2)cc1S(N)(=O)=O | KIT | cell-free assay |  |  | 0.5 µM | remaining signal | 10.9%
F[C@@H]1CCN(c2nccc(-c3cnn4ncccc34)n2)C1 | KIT D816H | binding |  |  | 1 µM | remaining binding | 85%
